# Only some compounds are listed: those with a hit (about 4.3% of all), similar ones and a draw of the others.
# Rtt109 HAT inh: C. albicans Rtt109 histone acetyltransferase inhibition; Q5AAJ8; purified Rtt109/Vps75, ThioGlo CoA-SH fluorescence, 4 h; inhibition, % at 34.9 µM; 330,000 compounds, 0.16% hits;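 active = inhibition of at least 50% in every replicate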
# Target sequence (Q5AAJ8 whole entry, looked up): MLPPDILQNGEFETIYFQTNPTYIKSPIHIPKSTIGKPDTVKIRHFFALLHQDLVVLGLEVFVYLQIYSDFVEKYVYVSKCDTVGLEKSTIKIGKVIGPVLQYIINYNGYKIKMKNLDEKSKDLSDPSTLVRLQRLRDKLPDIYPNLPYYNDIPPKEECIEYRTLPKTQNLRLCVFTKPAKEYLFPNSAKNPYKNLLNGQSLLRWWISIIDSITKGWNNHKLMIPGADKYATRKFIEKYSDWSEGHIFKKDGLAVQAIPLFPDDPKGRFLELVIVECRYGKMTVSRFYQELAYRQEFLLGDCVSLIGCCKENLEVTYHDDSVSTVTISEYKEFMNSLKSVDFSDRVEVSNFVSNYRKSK
# CAL PDZ FP-1: blocks peptide binding to human CAL PDZ domain. Q9HD26. purified CAL PDZ, TMR-peptide fluorescence polarization, 1 h. inhibition, % at 20 µM. 330,000 compounds, 0.02% hits. AID 504414;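 active = highest replicate inhibition of at least 40%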;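 note: plate controls were DMSO neutral control wells for no effect and unlabeled competitor peptide control wells for full effect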
#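 material = purified tagged CAL PDZ domain construct (CerCALP) | compound dosing = 20 µM, one dose | times = 1 h at RT | measured by = fluorescence polarization from S- and P-plane intensities, G-factor corrected | read-out = inhibition from polarization loss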
# CAL PDZ FP-2: blocks peptide binding to the human CAL PDZ domain. Q9HD26. purified CAL PDZ, TMR-peptide fluorescence polarization, 1 h. inhibition, % at 24.9 µM. 300,000 compounds, 0.92% hits. AID 602252;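 active = mean inhibition of at least 30% with at least half of replicates also reaching 30%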;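 note: 0% = DMSO neutral control and 100% = excess unlabeled competitor peptide PRC23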
# Dyrk1A ADPGlo: inhibitors of rat Dyrk1A kinase | Q63470 | ADP-Glo luminescence, NFATc1 peptide | inhibition, % at 12.5 µM | 310,000 compounds, 0.43% hits | AID 504441; in the data active = inhibition above about 50%;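 note: plate controls were vehicle with enzyme for no effect and no enzyme for full effect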
# ALR inh: human ALR oxidase inhibition via reduced H2O2. P55789. purified ALR, DTT oxidation, H2O2 HRP-luminol luminescence. inhibition, % (test concentration not listed). 290,000 compounds, 3.8% hits. AID 485317;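 active = mean replicate inhibition above about 79%, with every replicate also reaching it, limit read from the data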
# Target sequence (P55789 whole entry, looked up): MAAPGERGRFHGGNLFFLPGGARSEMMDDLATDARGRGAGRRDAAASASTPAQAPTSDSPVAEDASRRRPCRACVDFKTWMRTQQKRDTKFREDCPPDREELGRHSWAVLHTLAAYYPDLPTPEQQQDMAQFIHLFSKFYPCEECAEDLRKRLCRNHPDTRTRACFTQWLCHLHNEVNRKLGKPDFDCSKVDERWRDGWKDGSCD
# * = called active by the depositor; · = not tested or not shown.
SMILES,Rtt109 HAT inh,CAL PDZ FP-1,CAL PDZ FP-2,Dyrk1A ADPGlo,ALR inh
CN(Cc1ccccc1)C(=O)c1cccc(NC(=O)Cc2ccc(NC(=O)C3CCCN(C(=O)C4CCCC4)C3)cc2)c1 (centres undefined),2.9,-2.3,-5.0,·,·
O=C(NNC(=S)NC(=O)c1ccccc1Cl)c1cccc([N+](=O)[O-])c1,3.0,-1.5,3.1,4.2,96.7*
Cc1c(C)c2c(OCC(=O)Nc3cccnc3)cc3c(c2oc1=O)CCC(C)(C)O3,-11.6,-0.7,-2.0,-1.2,-27.7
OC1CCN(c2ncnc3nc[nH]c23)CC1,1.3,-1.2,·,12.9,-1.6
Cc1ccc(C(=O)N/N=C/c2ccc(OC(=O)c3ccccc3Cl)cc2)cn1,6.0,-2.7,-3.7,-3.1,-14.8
CC(C)C[C@@H](CN)NC(=O)c1nc[nH]c1C(=O)N[C@@H](CC(C)C)C(=O)CNC[C@H](C)NC(=O)c1nc[nH]c1C(=O)N[C@@H](CC(=O)O)C(=O)O,0.9,0.1,-0.6,-0.6,·
Cc1ccc(CSCC(=O)Nc2cc(S(=O)(=O)N3CCOCC3)ccc2OCC(F)(F)F)cc1,10.9,-0.4,-16.6,-1.4,·
O=C1C2CCCN2C(=O)N1CCCN1CCN(c2cccc(Br)c2)CC1 (centres undefined),-3.2,0.4,-0.4,12.6,85.4*
COCCNC(=O)/C(C#N)=C/c1ccc(N2CCOCC2)o1,10.4,-1.5,-1.5,-1.8,·
CCOC(=O)c1sc(N)c(C#N)c1CSc1nnc(C2CCCCC2)n1N,·,0.6,-4.1,-2.0,·
Nc1c(Cl)ncnc1NCC(O)CO (centres undefined),-1.0,-0.4,-0.2,6.3,·
CCCc1cc(=O)n2[nH]cc(-c3ccc(Cl)cc3)c2n1,-12.8,-2.0,-0.5,-2.3,99.0*
Cc1ccc(NC(=S)Nc2ccc(F)cc2)cc1C,50.5*,-0.7,-2.4,4.0,-3.8
O=C(CCN1CCc2ccccc21)c1ccc2c(c1)OCCO2,0.1,-0.4,-1.9,-6.2,-27.2
O=C(c1ccccc1)C(CCC(CN1CCOCC1)C(=O)c1ccccc1)CN1CCOCC1 (centres undefined),3.8,0.6,·,-4.5,97.9*
CCOC(=O)c1c(/N=C/c2cc(C)ccc2O)sc2c1CCN(C)C2,3.9,0.4,-5.3,0.0,97.8*
Cn1c(=O)oc2cc(S(=O)(=O)CCC(=O)N3CCN(c4ccccc4)CC3)ccc21,-1.8,-1.6,-4.0,-6.4,-4.5
CCc1ccccc1NC(=O)CNC(=O)c1ccc(-n2cncn2)c([N+](=O)[O-])c1,·,-0.6,-5.0,2.5,-10.7
CCc1ccc2nc3n[nH]c(N)c3cc2c1,0.2,-0.2,-1.5,15.1,90.2*
Cc1[nH]c2ccccc2c1C(c1ccccn1)N1CCC(C(N)=O)CC1 (centres undefined),1.5,-4.8,-6.1,-4.0,97.8*
CN(C)/C=C/C(=O)c1cc(N2CCOCC2)ccc1[N+](=O)[O-],12.2,-0.5,-5.7,·,34.8
O=C(CSc1ncnc2nc[nH]c12)c1ccc([N+](=O)[O-])cc1,1.7,0.0,-3.8,-0.8,92.6*
CCn1c(=O)n(CC)c2cc(N3CCCC3)c(NC(=O)c3ccc(C)cc3)cc21,-5.3,0.1,-6.5,0.3,99.1*
CC(CN1CCN(c2ccccc2)CC1)c1ccccc1 (centres undefined),-11.4,0.7,-2.1,5.0,97.5*
CC(=O)NS(=O)(=O)c1ccc(N=c2ssc3c2-c2ccc(C)cc2NC3(C)C)cc1,-1.2,-0.7,-4.1,-1.2,99.6*
SMILES,Rtt109 HAT inh,CAL PDZ FP-1,CAL PDZ FP-2,Dyrk1A ADPGlo,ALR inh
Cn1cc(CNC(=O)CC2C(=O)NCCN2CC(C)(C)C)cn1 (centres undefined),9.3,-1.1,0.3,-1.6,-7.0
COc1ccc(NC(=O)CSc2nc(=O)n(CCN(C)C)c3c2CCCC3)cc1OC,0.3,0.3,·,-2.8,6.3
CCCCOC(=O)c1ccc(OC(=O)c2cccnc2)cc1,-3.0,0.3,33.0*,4.9,28.6
COc1ccccc1C(=O)Nc1cc(-c2ccc(C)cc2)no1,·,-3.0,1.4,3.1,-5.3
Cc1cccc(C(=O)Nc2nnc(S(=O)(=O)N(C)Cc3ccco3)s2)c1,-6.1,-0.5,1.7,-1.2,94.2*
O=C(NCC1CCCO1)c1cc([N+](=O)[O-])ccc1Cl (centres undefined),5.3,0.4,-0.9,1.0,95.4*
COc1cccc(-c2nc(-c3ccc4c(c3)NC(=O)CO4)cs2)c1,-7.3,-2.0,-4.5,-1.3,-21.2
CCOc1cc(/C=C(\C#N)c2nc3ccccc3[nH]2)ccc1OC(C)C(=O)O (centres undefined),13.0,-5.0,-22.9,2.0,98.0*
CCOC(=O)C1CCCN(C(=O)CCn2nnnc2CN2CCOCC2)C1 (centres undefined),1.3,-2.1,0.6,9.3,-17.7
CSCCC(NC(=O)c1ccccc1C)C(=O)O (centres undefined),-4.2,-1.1,-4.1,-3.6,2.8
CCn1cnc2cc(NCc3ccc(Br)cc3)ccc21,·,·,·,·,86.3*
O=C(Nc1c(Cl)cc(Cl)cc1C(=O)NCCN1CCOCC1)c1cccc([N+](=O)[O-])c1,-1.3,-1.7,0.8,-0.7,99.4*
Cc1occc1C(=O)NCCc1ccc(Cl)cc1,10.0,-1.3,-1.2,-0.6,96.2*
Cc1cc(Br)ccc1NC(=O)CN(C)C(=O)C1CSC2(C)CCC(=O)N12 (centres undefined),2.5,-0.4,-2.0,-0.6,2.1
COc1ccc(N2C(=O)CSC2c2ccc([N+](=O)[O-])cc2)cc1 (centres undefined),-1.8,1.4,-3.1,-1.7,98.0*
C/C(=N\Nc1ccc(Cl)c(C(=O)O)c1)c1cccc2ccccc12,-18.3,-3.0,-1.0,-0.2,-8.2
Cc1nn(-c2ccccn2)c2c1C(c1ccsc1)C1=C(CCCC1=O)N2 (centres undefined),-6.0,-1.1,-3.1,2.7,-75.2
CCCCC#Cc1ccc(C(=O)NNC(=O)Nc2cc(Cl)cc(Cl)c2)o1,-3.5,0.0,30.2*,·,1.0
CCN(CC)CCn1c2c(c(SCC(=O)Nc3ccc4c(c3)OCCO4)nc1=O)CCC2,-9.0,-2.2,0.7,-13.5,-353.3
Cc1noc(C)c1C(=O)Nc1ccc(F)cc1,2.4,0.3,-1.6,-2.2,-4.0
CCN(CC(=O)Nc1c(F)cccc1F)C(=O)C1CC(=O)N(CCc2ccccc2)C1 (centres undefined),-16.7,-1.8,-3.7,16.0,3.5
CC(=O)Nc1ccc(SCC(=O)NC(=O)c2ccccc2Br)cc1,6.8,0.3,-4.4,·,98.4*
CCOC(=O)N1CCC(NC(=O)CSCc2nc(-c3ccc(OC)c(OC)c3)oc2C)CC1,-1.4,-1.6,-4.9,-8.8,98.4*
CC(Cc1nnc(SCC(=O)O)n1N)c1ccccc1 (centres undefined),-6.7,·,-2.5,1.0,-1.6
O=S(=O)(c1cccc(-c2n[nH]c(=S)n2Cc2ccccc2)c1)N1CCOCC1,34.3,1.7,-3.9,4.0,50.1
SMILES,Rtt109 HAT inh,CAL PDZ FP-1,CAL PDZ FP-2,Dyrk1A ADPGlo,ALR inh
COc1cccc(-c2nn(-c3ccccc3)cc2CN2CCCO2)c1,7.4,1.1,-3.4,0.1,3.7
Cc1ccc(CNC(=O)/C(C#N)=C\c2ccc(N(C)C)cc2)cc1,·,·,·,·,97.9*
Nc1ccc(Br)cc1C(=O)O,·,-2.4,-1.6,-0.4,·
CCOc1cc(/C=C2/C(=O)ON=C2C)ccc1O,0.8,-0.5,0.5,-3.0,99.3*
CCOC(=O)C1=C(SCC(=O)Nc2ccccc2)NC(=O)C(C#N)C12CCCCC2 (centres undefined),4.2,-0.4,-1.0,9.0,89.0*
Cc1ccc(CSC2=NCCN2C(=O)C2CC2)cc1,-6.2,·,-0.9,-6.2,-5.3

# Assay outcomes from PubChem.
